According to ChEMBL document CHEMBL1148778, “Synthesis and characterization of nonsteroidal glucocorticoid receptor modulators for multiple myeloma” (J Med Chem, 2007):

What was measured:
[1] = target: T1, Glucocorticoid receptor (Homo sapiens, UniProt P04150); assay: Activity at human GR expressed in NHDFneo cells assessed as inhibition of IL-6 production; assay type: cell-based
T1 sequence (P04150 whole entry): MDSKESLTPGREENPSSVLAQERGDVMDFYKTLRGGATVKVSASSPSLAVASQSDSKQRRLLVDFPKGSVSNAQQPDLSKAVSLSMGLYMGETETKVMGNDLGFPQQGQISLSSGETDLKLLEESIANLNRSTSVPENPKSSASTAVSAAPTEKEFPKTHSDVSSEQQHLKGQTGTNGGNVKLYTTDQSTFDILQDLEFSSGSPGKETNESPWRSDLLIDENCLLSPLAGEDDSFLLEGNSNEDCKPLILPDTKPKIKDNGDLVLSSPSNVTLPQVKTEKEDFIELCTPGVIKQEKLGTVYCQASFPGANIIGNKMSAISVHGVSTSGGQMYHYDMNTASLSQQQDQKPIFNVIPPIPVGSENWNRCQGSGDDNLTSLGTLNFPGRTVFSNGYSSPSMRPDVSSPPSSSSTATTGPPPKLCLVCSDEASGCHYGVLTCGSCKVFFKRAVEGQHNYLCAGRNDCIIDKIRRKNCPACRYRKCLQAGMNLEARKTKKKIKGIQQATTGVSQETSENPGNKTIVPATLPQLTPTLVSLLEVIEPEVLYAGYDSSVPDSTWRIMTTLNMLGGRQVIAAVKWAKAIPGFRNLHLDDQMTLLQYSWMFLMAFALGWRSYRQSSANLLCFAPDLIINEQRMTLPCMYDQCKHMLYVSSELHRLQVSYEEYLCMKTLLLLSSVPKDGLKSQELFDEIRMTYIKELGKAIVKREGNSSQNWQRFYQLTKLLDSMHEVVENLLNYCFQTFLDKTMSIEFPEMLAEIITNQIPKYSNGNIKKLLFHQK

[2] = target: T2, Mineralocorticoid receptor (Homo sapiens, UniProt P08235); assay: Binding affinity to MR
T2 sequence (P08235 whole entry): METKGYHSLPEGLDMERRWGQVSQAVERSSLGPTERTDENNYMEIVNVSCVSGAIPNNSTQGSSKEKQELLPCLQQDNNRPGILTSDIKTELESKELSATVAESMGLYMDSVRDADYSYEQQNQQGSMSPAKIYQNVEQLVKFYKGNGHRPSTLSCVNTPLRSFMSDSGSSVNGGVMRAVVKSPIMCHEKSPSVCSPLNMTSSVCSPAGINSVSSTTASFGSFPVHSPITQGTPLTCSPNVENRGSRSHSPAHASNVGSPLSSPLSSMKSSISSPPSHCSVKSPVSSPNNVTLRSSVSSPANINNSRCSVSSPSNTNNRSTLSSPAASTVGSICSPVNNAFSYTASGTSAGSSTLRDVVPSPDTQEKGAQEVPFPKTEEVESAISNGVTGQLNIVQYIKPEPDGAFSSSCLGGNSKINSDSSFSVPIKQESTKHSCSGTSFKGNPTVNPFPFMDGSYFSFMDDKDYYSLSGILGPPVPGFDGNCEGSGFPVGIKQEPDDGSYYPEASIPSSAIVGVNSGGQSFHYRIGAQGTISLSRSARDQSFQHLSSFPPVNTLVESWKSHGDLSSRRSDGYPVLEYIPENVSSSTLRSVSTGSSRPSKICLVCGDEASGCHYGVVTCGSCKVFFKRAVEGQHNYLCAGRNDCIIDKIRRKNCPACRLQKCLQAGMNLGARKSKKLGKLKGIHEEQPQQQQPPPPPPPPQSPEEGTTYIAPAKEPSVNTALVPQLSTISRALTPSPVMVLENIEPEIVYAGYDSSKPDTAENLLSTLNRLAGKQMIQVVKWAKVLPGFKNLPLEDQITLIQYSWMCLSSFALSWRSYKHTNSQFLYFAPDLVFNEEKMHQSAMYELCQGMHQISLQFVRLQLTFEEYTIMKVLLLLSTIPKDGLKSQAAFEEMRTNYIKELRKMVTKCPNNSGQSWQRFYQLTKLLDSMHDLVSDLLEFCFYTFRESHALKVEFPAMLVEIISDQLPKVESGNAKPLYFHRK
Method in brief: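 Competitive binding assays on PR and MR. Values are means of at least three separate experiments, each with triplicate determinations, ± SEM. A value without SEM comes from a single determination.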

[3] = target: T3, Androgen receptor (Homo sapiens, UniProt P10275); assay: Binding affinity to AR
T3 sequence (P10275 whole entry): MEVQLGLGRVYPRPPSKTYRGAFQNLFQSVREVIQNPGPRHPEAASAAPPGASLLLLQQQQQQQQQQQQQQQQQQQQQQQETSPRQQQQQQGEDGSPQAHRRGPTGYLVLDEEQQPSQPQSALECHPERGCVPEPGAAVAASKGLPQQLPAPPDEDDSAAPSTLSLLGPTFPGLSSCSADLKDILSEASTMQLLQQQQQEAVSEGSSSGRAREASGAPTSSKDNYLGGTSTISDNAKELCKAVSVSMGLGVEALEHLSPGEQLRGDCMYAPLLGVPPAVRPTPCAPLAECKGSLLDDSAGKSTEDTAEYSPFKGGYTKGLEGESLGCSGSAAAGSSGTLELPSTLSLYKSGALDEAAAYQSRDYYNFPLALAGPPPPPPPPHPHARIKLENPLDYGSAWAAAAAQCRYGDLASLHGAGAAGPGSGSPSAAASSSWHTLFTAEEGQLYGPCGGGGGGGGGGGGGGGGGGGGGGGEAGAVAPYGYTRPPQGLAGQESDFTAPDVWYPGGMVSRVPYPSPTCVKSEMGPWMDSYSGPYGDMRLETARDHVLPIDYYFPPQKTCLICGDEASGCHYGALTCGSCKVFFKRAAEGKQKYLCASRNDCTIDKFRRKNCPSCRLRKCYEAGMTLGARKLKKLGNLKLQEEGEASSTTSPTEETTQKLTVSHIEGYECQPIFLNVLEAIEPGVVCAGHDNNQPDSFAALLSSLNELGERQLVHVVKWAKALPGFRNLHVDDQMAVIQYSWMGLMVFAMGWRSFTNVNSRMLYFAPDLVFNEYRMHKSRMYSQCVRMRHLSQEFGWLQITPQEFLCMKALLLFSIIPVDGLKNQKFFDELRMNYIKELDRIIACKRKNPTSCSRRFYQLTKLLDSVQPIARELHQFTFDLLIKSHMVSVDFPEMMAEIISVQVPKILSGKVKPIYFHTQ

| SMILES | IC50 [1] [µM] | Ki [2] [µM] | Ki [3] [µM] |
| --- | --- | --- | --- |
| COCc1ccsc1/C=C1\Oc2ccc(O)c(OC)c2-c2ccc3c(c21)C(C)=CC(C)(C)N3 | 0.0002 | 0.01 | 0.15 |
| CO/N=C(\C)c1ccsc1/C=C1\Oc2ccc(O)c(OC)c2-c2ccc3c(c21)C(C)=CC(C)(C)N3 | 0.0002 | 0.048 | 0.11 |
| COc1c(O)ccc2c1-c1ccc3c(c1/C(=C/c1sccc1CO)O2)C(C)=CC(C)(C)N3 | 0.0002 | 0.98 | 0.29 |
